Values after ≈ are worked out from the molar mass of the structure shown. One block for each molecule: values may come before it. Active and inactive are the calls of the source. The rule behind the calls is not given here.
Assays:
[1] = target: Sodium channel protein type 9 subunit alpha (Homo sapiens, UniProt Q15858); assay: Inhibition of human NaV1.7 expressed in HEK293 cells by whole-cell voltage clamp assay; type: cell-based
In short: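 Human NaV1.7 α-subunit stably expressed in HEK293 cells. Currents were recorded by perforated whole-cell automated planar patch clamp (IonWorks Quattro) in D-PBS external solution with 5.5 mM glucose. Cells were held at −65 mV, and a train of eight 30 ms steps to −20 mV at 3 Hz was applied. Half-log serial dilutions were made in DMSO, giving 0.3% DMSO in the recording solution.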

[2] = target: Sodium channel protein type 5 subunit alpha (Homo sapiens, UniProt Q14524); assay: Inhibition of human NaV1.5 expressed in CHO cells by IonWorks assay; type: cell-based
[3] = target: Voltage-gated inwardly rectifying potassium channel KCNH2 (Homo sapiens, UniProt Q12809); assay: Inhibition of human ERG expressed in CHO cells by IonWorks HT assay; type: cell-based
[4] = Solubility of the compound; type: physicochemical
Liver microsomes [5] = assay: Intrinsic clearance in rat liver microsomes assessed per ug of protein; type: ADME, Microsome
Liver microsomes [6] = assay: Intrinsic clearance in human liver microsomes assessed per ug of protein; type: ADME, Microsome
[7] = target: Serotonin (5-HT) receptor (Homo sapiens) (UniProt P30939+P41595+Q13639+P28222+P46098+P08908+P28221+P28223+P28335+P28566+P34969+P50406+P47898+A5X5Y0+O95264+Q70Z44+Q8WXA8); assay: Activity at 5HT receptor; type: protein assay
Rattus norvegicus [8] = assay: Dose normalized AUC in Sprague-Dawley rat at 3 umol/kg, iv; type: ADME, organism-based; details: in vivo
In short: (§1)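 Rat pharmacokinetics used fasted male Sprague–Dawley rats, three animals per administration route per compound. The intravenous dose was 3 µmol/kg, with a separate oral arm.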

[9] = Volume of distribution at steady state in Sprague-Dawley rat at 3 umol/kg, iv; type: ADME, organism-based; details: in vivo, read-out: Vdss; in short: as §1
[10] = Half life in Sprague-Dawley rat at 3 umol/kg, iv; type: ADME, organism-based; details: in vivo; in short: as §1
[11] = Clearance in Sprague-Dawley rat at 3 umol/kg, iv; type: ADME, organism-based; details: in vivo; in short: as §1
Rattus norvegicus [12] = assay: Dose normalized AUC in Sprague-Dawley rat at 10 umol/kg, po; type: ADME, organism-based; details: in vivo; in short: as §1
[13] = Cmax in Sprague-Dawley rat at 10 umol/kg, po; type: ADME, organism-based; design: dose 10 umol/kg, route oral; details: in vivo; in short: as §1
[14] = Tmax in Sprague-Dawley rat at 10 umol/kg, po; type: ADME, organism-based; details: in vivo; in short: as §1
[15] = Half life in Sprague-Dawley rat at 10 umol/kg, po; type: ADME, organism-based; details: in vivo; in short: as §1
[16] = Oral bioavailability in Sprague-Dawley rat at 10 umol/kg; type: ADME, organism-based; details: in vivo; in short: as §1
[17] = target: T1, Alpha-2B adrenergic receptor (Homo sapiens) (UniProt P18089); assay: Displacement of [3H]rauwolscine from adrenergic alpha2B receptor at 10 uM
T1 sequence (whole entry): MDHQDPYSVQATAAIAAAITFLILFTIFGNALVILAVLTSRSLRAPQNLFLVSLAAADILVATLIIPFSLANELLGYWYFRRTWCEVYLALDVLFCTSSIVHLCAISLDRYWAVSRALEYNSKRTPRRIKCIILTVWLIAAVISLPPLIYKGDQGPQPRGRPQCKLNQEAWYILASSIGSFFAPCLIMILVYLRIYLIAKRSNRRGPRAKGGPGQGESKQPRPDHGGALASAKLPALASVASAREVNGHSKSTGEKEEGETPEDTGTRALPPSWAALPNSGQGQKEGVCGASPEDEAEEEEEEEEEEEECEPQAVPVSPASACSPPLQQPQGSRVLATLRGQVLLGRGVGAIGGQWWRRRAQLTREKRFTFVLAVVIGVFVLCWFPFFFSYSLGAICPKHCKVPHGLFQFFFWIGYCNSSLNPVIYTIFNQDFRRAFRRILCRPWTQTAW

[18] = target: T2, Sodium-dependent dopamine transporter (Homo sapiens, UniProt Q01959); assay: Displacement of [125I]RTI-55 from DAT at 10 uM
[19] = target: T3, Growth hormone secretagogue receptor type 1 (Homo sapiens, UniProt Q92847); assay: Displacement of [125I]ghrelin from GHS receptor at 10 uM
[20] = target: T2, Sodium-dependent dopamine transporter; assay: Displacement of [125I]RTI-55 from DAT
[21] = target: T3, Growth hormone secretagogue receptor type 1; assay: Displacement of [125I]ghrelin from GHS receptor
[22] = target: T4, 5-hydroxytryptamine receptor 1A (Homo sapiens) (UniProt P08908); assay: Activity at 5HT1A receptor
T4 sequence (whole entry): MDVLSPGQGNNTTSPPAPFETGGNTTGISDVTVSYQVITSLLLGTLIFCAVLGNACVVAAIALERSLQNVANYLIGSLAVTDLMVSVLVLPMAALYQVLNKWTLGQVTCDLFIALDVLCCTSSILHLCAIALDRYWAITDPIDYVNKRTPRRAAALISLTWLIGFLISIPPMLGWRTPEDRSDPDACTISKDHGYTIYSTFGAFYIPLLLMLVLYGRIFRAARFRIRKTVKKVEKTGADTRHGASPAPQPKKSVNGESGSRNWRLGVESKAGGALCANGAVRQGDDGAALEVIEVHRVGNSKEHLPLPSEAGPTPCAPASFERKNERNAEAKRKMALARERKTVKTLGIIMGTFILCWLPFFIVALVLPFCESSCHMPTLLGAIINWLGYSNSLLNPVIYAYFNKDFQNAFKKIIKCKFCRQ

[23] = target: 5-hydroxytryptamine receptor 1B (Homo sapiens) (UniProt P28222); assay: Activity at 5HT1B receptor
Homo sapiens = organism: Homo sapiens; assay: Displacement of [3H]nitrobenzylthioinosine from adenosine transporter at 10 uM
Cannabinoid receptor 1 [24] = target: T5, Cannabinoid receptor 1 (Homo sapiens, UniProt P21554); assay: Displacement of [3H]SR141716A from CB1 receptor at 10 uM
[25] = target: T6, C-C chemokine receptor type 1 (Homo sapiens) (UniProt P32246); assay: Increase in [125I]MIP-1alpha binding to CCR1 at 10 uM
T6 sequence (whole entry): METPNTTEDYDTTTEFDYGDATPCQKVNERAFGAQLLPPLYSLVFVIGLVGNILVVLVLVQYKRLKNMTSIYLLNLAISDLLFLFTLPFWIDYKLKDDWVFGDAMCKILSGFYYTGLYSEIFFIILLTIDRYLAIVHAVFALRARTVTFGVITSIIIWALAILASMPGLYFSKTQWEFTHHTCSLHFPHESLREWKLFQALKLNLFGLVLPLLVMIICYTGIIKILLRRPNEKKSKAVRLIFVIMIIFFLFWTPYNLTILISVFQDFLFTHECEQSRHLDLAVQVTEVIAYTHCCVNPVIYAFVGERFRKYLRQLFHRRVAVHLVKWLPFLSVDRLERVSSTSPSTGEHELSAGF

[26] = Displacement of [3H]nitrobenzylthioinosine from adenosine transporter; design: species or system Homo sapiens
Cannabinoid receptor 1 [27] = target: T5, Cannabinoid receptor 1; assay: Displacement of [3H]SR141716A from CB1 receptor
Cannabinoid receptor 1 [28] = target: T5, Cannabinoid receptor 1; assay: Agonist activity at CB1 receptor by [35gammaS]GTP incorporation assay; type: functional
Rattus norvegicus [29] = assay: Antinociceptive activity in po dosed formalin-challenged Sprague-Dawley rat assessed as latency in paw licking during phase 1 administered 3 hrs prior to formalin-challenge measured up to 5 mins post formalin challenge; type: functional, organism-based
In short: (§2)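 Sprague–Dawley rats (n = 9/group) were dosed by oral gavage 3 h before formalin, at 0, 19, 49 and 99 µmol/kg, as a nanosuspension in 1% PVP K30/0.2% SDS. Formalin was 100 µL of 2.0% injected s.c. into the dorsal left hind paw. Paw-licking time was scored over 35 min: phase 1 at 0–5 min, phase 2 at 15–35 min. Results were given as % of vehicle, with total plasma concentration as mean SD. Statistics were one-way ANOVA, then unpaired one-tailed t-test.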

Rattus norvegicus [30] = assay: Antinociceptive activity in formalin-challenged Sprague-Dawley rat assessed as latency in paw licking during phase 1 at 49 umol/kg, po administered 3 hrs prior to formalin-challenge measured up to 5 mins post formalin challenge relative to control; type: functional; in short: as §2
Plasma = assay: Plasma concentration in formalin-challenged Sprague-Dawley rat at 49 umol/kg, po administered 3 hrs prior to formalin-challenge measured up to 5 mins post formalin challenge; type: ADME, organism-based; details: in vivo; in short: as §2
Rattus norvegicus [31] = assay: Antinociceptive activity in formalin-challenged Sprague-Dawley rat assessed as latency in paw licking during phase 2 at […], po administered 3 hrs prior to formalin-challenge measured up to 15 to 35 mins post formalin challenge; type: functional, organism-based; in short: as §2

Sequence of Sodium channel protein type 5 subunit alpha (Q14524 whole entry): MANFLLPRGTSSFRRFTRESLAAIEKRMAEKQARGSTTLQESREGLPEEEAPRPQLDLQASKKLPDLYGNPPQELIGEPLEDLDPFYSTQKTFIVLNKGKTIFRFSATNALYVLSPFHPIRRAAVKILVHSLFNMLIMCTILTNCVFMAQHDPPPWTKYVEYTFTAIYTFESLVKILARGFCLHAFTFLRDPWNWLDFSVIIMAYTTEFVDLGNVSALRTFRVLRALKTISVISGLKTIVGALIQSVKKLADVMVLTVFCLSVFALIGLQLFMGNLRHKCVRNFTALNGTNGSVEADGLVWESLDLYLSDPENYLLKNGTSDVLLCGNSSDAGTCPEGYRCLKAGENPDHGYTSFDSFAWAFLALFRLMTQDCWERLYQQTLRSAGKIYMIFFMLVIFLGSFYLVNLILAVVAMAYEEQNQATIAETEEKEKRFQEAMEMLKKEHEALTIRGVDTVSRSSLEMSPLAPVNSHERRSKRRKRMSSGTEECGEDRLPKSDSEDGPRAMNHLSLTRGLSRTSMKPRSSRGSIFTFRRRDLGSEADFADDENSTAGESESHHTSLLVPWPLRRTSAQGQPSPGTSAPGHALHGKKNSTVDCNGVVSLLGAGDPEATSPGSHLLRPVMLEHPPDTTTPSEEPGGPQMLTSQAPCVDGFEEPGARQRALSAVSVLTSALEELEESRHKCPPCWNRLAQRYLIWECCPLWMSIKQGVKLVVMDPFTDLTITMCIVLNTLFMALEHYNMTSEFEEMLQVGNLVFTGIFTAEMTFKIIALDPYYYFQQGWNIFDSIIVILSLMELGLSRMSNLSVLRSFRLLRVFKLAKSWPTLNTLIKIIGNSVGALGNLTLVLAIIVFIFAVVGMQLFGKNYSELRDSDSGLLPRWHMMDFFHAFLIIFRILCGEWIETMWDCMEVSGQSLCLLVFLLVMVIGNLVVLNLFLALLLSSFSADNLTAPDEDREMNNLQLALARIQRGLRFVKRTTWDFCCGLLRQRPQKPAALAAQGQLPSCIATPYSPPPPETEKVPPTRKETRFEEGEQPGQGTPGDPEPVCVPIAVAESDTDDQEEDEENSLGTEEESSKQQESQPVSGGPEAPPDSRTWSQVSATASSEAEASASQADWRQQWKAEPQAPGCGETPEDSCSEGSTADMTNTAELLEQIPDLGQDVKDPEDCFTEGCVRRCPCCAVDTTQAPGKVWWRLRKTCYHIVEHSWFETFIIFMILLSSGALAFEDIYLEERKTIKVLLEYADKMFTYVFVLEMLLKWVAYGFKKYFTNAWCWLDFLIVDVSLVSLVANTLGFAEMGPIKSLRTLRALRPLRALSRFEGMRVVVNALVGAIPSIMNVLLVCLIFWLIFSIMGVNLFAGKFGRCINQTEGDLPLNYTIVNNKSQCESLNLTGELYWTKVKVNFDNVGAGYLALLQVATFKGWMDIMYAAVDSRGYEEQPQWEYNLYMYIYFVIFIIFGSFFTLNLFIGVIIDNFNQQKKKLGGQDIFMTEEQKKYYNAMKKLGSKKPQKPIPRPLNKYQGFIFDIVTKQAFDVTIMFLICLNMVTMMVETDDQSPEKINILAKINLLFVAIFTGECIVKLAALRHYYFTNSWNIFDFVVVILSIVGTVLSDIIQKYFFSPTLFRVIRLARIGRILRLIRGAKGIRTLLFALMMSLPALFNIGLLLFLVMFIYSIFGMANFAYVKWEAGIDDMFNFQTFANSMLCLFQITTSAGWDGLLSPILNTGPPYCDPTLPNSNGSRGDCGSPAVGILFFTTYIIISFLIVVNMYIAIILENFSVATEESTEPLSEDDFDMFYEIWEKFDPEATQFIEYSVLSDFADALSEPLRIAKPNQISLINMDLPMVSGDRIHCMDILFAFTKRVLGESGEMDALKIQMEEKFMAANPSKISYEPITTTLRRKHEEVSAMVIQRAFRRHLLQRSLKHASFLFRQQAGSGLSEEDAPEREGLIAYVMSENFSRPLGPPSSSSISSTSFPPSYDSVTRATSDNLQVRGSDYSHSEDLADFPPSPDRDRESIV
Sequence of Sodium channel protein type 9 subunit alpha (Q15858 whole entry): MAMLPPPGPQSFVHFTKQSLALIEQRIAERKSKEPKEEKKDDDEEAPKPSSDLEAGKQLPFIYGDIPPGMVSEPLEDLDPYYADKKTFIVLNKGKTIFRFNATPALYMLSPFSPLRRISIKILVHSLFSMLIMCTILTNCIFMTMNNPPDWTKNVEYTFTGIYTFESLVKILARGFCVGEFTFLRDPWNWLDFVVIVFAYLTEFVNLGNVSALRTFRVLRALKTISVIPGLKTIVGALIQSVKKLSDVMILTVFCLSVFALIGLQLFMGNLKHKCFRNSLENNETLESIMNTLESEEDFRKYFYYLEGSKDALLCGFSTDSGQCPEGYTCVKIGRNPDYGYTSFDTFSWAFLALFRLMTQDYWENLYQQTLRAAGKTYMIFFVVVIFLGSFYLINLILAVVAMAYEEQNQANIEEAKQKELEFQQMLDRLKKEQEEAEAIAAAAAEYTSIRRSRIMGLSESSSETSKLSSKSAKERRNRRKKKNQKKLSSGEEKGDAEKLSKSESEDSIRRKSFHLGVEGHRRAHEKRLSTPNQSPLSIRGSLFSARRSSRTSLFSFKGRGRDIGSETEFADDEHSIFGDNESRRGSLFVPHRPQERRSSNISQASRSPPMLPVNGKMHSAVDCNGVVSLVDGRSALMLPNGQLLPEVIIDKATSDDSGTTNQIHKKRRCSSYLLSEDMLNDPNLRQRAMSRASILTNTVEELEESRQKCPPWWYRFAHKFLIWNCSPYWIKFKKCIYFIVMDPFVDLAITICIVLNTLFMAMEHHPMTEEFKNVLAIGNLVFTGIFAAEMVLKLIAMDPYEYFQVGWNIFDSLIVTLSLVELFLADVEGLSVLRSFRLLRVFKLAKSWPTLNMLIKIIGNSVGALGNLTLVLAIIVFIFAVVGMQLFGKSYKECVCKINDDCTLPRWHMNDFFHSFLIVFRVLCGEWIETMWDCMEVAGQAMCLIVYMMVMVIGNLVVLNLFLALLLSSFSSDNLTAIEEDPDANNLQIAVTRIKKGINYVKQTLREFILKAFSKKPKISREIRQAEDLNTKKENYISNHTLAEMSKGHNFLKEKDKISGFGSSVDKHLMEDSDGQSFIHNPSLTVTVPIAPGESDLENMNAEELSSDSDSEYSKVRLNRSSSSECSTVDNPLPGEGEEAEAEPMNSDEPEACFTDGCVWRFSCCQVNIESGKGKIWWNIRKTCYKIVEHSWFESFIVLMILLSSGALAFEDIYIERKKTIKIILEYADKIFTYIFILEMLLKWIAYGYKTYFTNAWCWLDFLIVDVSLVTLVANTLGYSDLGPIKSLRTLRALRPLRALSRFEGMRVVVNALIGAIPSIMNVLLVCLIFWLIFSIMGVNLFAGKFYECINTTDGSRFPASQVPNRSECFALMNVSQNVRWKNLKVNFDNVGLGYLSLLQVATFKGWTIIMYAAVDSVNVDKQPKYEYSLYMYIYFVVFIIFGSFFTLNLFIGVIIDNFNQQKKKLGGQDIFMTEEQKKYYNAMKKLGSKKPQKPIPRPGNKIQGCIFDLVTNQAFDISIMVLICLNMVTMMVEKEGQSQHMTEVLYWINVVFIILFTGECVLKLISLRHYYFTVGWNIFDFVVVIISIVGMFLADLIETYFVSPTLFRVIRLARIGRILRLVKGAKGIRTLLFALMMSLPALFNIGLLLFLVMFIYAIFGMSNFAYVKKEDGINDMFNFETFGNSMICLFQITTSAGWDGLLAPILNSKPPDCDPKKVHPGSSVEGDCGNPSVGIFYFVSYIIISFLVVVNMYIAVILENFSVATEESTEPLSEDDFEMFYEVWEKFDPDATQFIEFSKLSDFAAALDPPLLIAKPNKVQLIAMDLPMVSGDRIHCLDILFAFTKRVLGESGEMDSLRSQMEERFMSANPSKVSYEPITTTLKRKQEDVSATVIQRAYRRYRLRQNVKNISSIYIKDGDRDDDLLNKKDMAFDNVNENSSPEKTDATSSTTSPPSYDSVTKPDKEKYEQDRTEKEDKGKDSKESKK
T5 sequence (P21554 whole entry): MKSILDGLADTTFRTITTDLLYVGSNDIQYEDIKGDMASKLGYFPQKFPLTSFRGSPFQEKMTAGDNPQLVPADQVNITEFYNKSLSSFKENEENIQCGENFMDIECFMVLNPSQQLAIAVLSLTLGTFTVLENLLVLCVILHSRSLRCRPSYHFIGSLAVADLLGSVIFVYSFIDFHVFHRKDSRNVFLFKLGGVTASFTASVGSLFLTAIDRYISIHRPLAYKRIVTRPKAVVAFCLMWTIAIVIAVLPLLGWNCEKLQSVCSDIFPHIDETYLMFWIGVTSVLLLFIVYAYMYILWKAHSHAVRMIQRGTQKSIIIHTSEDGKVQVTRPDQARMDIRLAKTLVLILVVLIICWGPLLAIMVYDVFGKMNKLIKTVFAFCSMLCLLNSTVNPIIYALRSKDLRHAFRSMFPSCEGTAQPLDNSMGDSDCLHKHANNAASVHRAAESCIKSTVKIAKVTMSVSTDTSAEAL
T3 sequence (Q92847 whole entry): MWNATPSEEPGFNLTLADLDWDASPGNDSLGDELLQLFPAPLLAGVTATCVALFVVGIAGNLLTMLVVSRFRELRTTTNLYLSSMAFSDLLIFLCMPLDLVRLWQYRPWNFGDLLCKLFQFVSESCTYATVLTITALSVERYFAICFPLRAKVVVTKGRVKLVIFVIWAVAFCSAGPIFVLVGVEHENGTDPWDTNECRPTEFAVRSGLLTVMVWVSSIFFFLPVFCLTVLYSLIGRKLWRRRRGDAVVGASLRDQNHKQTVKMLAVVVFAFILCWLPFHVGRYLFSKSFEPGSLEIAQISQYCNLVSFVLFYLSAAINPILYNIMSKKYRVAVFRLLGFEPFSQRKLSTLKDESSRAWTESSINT

SMILES: O=C(N[C@@H]1COc2cccc(-c3ccnc(CO)c3)c2C1)c1ccc(OCC(F)(F)F)nc1
IC50 [1]: 0.501 µM | IC50 [2]: 6.31 µM | solubility [4]: 17 µM (≈ 7.81 µg/mL) | CLint (Liver microsomes [5]): < 10 µL/min/mg | CLint (Liver microsomes [6]): 15 µL/min/mg | Activity [7]: inactive

SMILES: Cc1nn(-c2ccccc2)nc1C(=O)N[C@@H]1COc2cccc(N3CCN(C)CC3)c2C1
IC50 [1]: 0.316 µM | IC50 [2]: 5.01 µM | IC50 [3]: 7.94 µM | solubility [4]: 211 µM (≈ 91.3 µg/mL) | CLint (Liver microsomes [5]): 4 µL/min/mg | CLint (Liver microsomes [6]): 14 µL/min/mg | Activity [7]: Active

SMILES: O=C(N[C@@H]1COc2cccc(-c3ccc(CO)nc3)c2C1)c1ccc(OCCOCC(F)(F)F)nc1
IC50 [1]: 0.158 µM | IC50 [2]: 7.94 µM | IC50 [3]: 15.8 µM | solubility [4]: 54 µM (≈ 27.2 µg/mL) | CLint (Liver microsomes [5]): < 10 µL/min/mg | CLint (Liver microsomes [6]): 11 µL/min/mg

SMILES: CN1CCN(c2cccc3c2C[C@H](NC(=O)c2ccc(OCC(F)(F)F)nc2)CO3)CC1
IC50 [1]: 0.794 µM | IC50 [2]: 5.01 µM | IC50 [3]: 7.94 µM | solubility [4]: 82 µM (≈ 36.9 µg/mL) | CLint (Liver microsomes [5]): < 10 µL/min/mg | CLint (Liver microsomes [6]): < 10 µL/min/mg

SMILES: CN1CCN(c2cccc3c2C[C@H](NC(=O)c2ccc(OC(F)(F)F)cc2)CO3)CC1
IC50 [1]: 2 µM | IC50 [2]: 2 µM | IC50 [3]: 7.94 µM | solubility [4]: 27 µM (≈ 11.8 µg/mL) | CLint (Liver microsomes [5]): 18 µL/min/mg | CLint (Liver microsomes [6]): 2.5 µL/min/mg

Continued by falling IC50 [1], values first:

IC50 [1]: 0.158 µM | solubility [4]: 58 µM (≈ 26.6 µg/mL) | CLint (Liver microsomes [5]): < 10 µL/min/mg | CLint (Liver microsomes [6]): 10 µL/min/mg | Activity [7]: inactive | AUC/dose (Rattus norvegicus [8]): 0.4 kg·h/L | Vd [9]: 11 L/kg | half-life [10]: 3.8 h | clearance [11]: 42.2 mL/min/kg | AUC/dose (Rattus norvegicus [12]): 0.27 kg·h/L | Cmax [13]: 380 nM | Tmax [14]: 1.5 h | half-life [15]: 3.5 h | bioavailability [16]: 66.3% | inhibition [17]: 55% | inhibition [18]: 80% | inhibition [19]: 98% | IC50 [20]: 2 µM | IC50 [21]: 0.2 µM | Activity [22]: inactive | Activity [23]: inactive
SMILES: O=C(N[C@@H]1COc2cccc(-c3ccc(CO)nc3)c2C1)c1ccc(OCC(F)(F)F)nc1
IC50 [2]: 6.31 µM | IC50 [3]: 10 µM

IC50 [1]: 0.126 µM | solubility [4]: < 1 µM | CLint (Liver microsomes [5]): 14 µL/min/mg | CLint (Liver microsomes [6]): 14 µL/min/mg
SMILES: COc1cnc(-c2cccc3c2C[C@H](NC(=O)c2ccc(OCC(F)(F)F)nc2)CO3)cn1
IC50 [2]: > 25.1 µM | IC50 [3]: > 31.6 µM

IC50 [1]: 0.0794 µM | solubility [4]: 34 µM (≈ 16.1 µg/mL) | CLint (Liver microsomes [5]): < 10 µL/min/mg | CLint (Liver microsomes [6]): < 10 µL/min/mg | AUC/dose (Rattus norvegicus [8]): 0.6 kg·h/L | Vd [9]: 4.2 L/kg | half-life [10]: 2.2 h | clearance [11]: 25 mL/min/kg | AUC/dose (Rattus norvegicus [12]): 0.3 kg·h/L | Cmax [13]: 300 nM | Tmax [14]: 2.5 h | half-life [15]: 4.8 h | bioavailability [16]: 44% | inhibition (Homo sapiens): 66% | inhibition (Cannabinoid receptor 1 [24]): 55% | Activity [25]: 127% | IC50 [26]: 1.8 µM | IC50 (Cannabinoid receptor 1 [27]): 5 µM | Activity (Cannabinoid receptor 1 [28]): inactive | Activity [22]: inactive | Activity [23]: inactive | concentration (Plasma): 5000 nM
SMILES: COc1cnc(-c2cccc3c2C[C@H](NC(=O)c2ccc(COCC(F)(F)F)nc2)CO3)cn1
IC50 [2]: 12.6 µM | IC50 [3]: 12.6 µM | Activity (Rattus norvegicus [29]): Dose-dependent effect | Activity (Rattus norvegicus [30]): 66% | Activity (Rattus norvegicus [31]): inactive

IC50 [1]: 0.0794 µM | solubility [4]: < 1 µM | CLint (Liver microsomes [5]): < 10 µL/min/mg | CLint (Liver microsomes [6]): 16 µL/min/mg
SMILES: Cc1cnc(-c2cccc3c2C[C@H](NC(=O)c2ccc(OCC(F)(F)F)nc2)CO3)cn1
IC50 [2]: > 3.16 µM | IC50 [3]: > 31.6 µM

From ChEMBL document CHEMBL2069242, “Structure and activity relationship in the (S)-N-chroman-3-ylcarboxamide series of voltage-gated sodium channel blockers” (Bioorg Med Chem Lett, 2012)
